The values below come from ChEMBL document CHEMBL3098028, “Synthesis and in vitro and in vivo pharmacological evaluation of new 4-aminoquinoline-based compounds” (ACS Med Chem Lett, 2013).

The test system of series [1] is Liver microsome. In words: Drug metabolism in rat liver microsomes assessed as 2-(5-((4-chlorophenyl)(2-(7-chloroquinolin-4-ylamino)ethylamino)methyl)-1H-tetrazol-1-yl)-2-methylpropan-1-ol level at 5 uM after 1 hr by LC-MS/MS analysis. It counts as ADME.
Series [2] relates to Mus musculus. The experiment in a line: AUC (0 to infinity) in C57BL/6 mouse at 20 mg/kg, po. It is filed as ADME, organism-based, Plasma. The arrangement: time infinity, dose 20 mg/kg, route oral. Conditions: in vivo; call rule not given here. The method, boiled down:
(§1)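 Healthy male C57/BL6 mice received a single intravenous dose (2.5 or 5.0 mg/kg) or oral dose (20 or 40 mg/kg). Plasma concentrations were followed over time to give AUC0-∞ in min·μmol/L, alongside t1/2, CL, Vd, Vss, Cmax, Tmax and oral bioavailability. Values are means of five animals.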

The test system of series [3] is Plasmodium falciparum. The experiment in a line: Antiplasmodial activity against chloroquine-resistant Plasmodium falciparum K1 after 24 hrs by [3H]hypoxanthine incorporation assay. It counts as functional, organism-based. The method, boiled down:
(§2)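 Antiplasmodial testing was done at the Swiss Tropical and Public Health Institute. Chloroquine, the reference drug, was tested as its diphosphate salt.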

Series [4] is described as follows: Kinetic solubility of the compound in phosphate buffered saline at pH 7.4 after 2 hrs by HPLC analysis. It is filed as physicochemical. Particulars: read-out: Kinetic_solubility.
Another series addresses T1, Cytochrome P450 1A2 (Homo sapiens, UniProt P05177).
T1 sequence (P05177 whole entry): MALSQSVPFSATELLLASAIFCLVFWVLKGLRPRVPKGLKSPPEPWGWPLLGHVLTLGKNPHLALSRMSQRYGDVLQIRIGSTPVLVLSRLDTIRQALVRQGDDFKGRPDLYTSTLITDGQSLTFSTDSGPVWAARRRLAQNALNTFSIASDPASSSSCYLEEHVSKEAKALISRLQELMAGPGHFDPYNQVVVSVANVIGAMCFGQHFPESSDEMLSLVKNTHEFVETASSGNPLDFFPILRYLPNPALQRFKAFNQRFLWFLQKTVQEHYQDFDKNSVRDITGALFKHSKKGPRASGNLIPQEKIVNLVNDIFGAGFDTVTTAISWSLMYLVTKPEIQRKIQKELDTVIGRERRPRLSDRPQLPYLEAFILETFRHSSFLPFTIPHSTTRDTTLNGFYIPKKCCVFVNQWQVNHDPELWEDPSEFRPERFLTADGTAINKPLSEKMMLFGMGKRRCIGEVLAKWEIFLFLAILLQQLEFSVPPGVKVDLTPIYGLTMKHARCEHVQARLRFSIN
In words: Inhibition of CYP1A2 in human liver microsomes assessed as phenacetin O-deethylation after 20 mins by LC-MS/MS analysis. It counts as ADME.

Another series concerns the target T2, Cytochrome P450 2C8 (Homo sapiens, UniProt P10632).
T2 sequence (P10632 whole entry): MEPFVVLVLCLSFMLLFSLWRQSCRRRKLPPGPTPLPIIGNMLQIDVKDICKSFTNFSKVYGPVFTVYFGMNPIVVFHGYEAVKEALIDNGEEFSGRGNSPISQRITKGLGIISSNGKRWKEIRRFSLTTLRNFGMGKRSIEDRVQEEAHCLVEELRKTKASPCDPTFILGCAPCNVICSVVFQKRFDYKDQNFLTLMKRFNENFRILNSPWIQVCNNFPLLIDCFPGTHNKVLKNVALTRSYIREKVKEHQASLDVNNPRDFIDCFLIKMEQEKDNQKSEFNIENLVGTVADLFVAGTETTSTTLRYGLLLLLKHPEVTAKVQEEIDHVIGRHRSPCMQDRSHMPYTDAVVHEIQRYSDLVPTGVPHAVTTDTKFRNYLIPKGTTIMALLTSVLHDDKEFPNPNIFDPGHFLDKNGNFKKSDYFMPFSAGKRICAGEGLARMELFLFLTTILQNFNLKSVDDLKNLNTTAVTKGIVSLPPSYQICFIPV
The experiment in a line: Inhibition of CYP2C8 in human liver microsomes assessed as paclitaxel 6alpha-hydroxylation after 20 mins by LC-MS/MS analysis. It counts as ADME. On the technique in general: Microsomes from liver hold many membrane-bound enzymes, among them those of drug oxidation.

For series [5], the system named is Mus musculus. In words: AUC (0 to infinity) in C57BL/6 mouse at 2.5 mg/kg, iv. It is filed as ADME, organism-based, Plasma. The arrangement: time infinity, dose 2.5 mg/kg, route intravenous. Particulars: in vivo. The method, boiled down: as §1
Series [6] is described as follows: Drug metabolism in hepatocytes (unknown origin) assessed as 2-(5-((4-chlorophenyl)(2-(7-chloroquinolin-4-ylamino)ethylamino)methyl)-1H-tetrazol-1-yl)-2-methylpropan-1-ol level at 5 uM after 6 hrs by LC-MS/MS analysis. It is filed as ADME, cell-based, Hepatocyte.
Series [7] concerns Liver microsome. In words: Drug metabolism in rat liver microsomes assessed as 4-(2-((1-tert-butyl-1H-tetrazol-5-yl)(4-chlorophenyl)methylamino)ethylamino)-7-chloroquinoline 1-oxide level at 5 uM after 1 hr by LC-MS/MS analysis. It is filed as ADME.
Series [8] concerns Liver microsome. The experiment in a line: Drug metabolism in human liver microsomes assessed as 4-(2-((1-tert-butyl-1H-tetrazol-5-yl)(4-chlorophenyl)methylamino)ethylamino)-7-chloroquinoline 1-oxide level at 5 uM after 1 hr by LC-MS/MS analysis. It counts as ADME.
The target in a further series is T3, Cytochrome P450 2B6 (Homo sapiens, UniProt P20813).
T3 sequence (P20813 whole entry): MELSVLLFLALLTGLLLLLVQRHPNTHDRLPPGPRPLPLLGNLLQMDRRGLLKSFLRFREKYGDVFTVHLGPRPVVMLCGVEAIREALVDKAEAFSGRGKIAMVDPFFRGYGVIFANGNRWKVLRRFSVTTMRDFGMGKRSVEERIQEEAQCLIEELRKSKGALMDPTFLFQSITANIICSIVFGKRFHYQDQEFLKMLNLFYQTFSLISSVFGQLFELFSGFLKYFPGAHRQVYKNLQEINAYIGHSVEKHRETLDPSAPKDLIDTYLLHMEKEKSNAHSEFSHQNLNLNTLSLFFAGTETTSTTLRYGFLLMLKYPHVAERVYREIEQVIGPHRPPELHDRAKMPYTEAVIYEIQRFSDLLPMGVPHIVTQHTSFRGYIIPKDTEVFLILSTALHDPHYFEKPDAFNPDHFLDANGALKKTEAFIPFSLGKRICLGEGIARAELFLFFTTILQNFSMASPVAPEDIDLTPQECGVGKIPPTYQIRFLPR
The experiment in a line: Inhibition of CYP2B6 in human liver microsomes assessed as bupropion hydroxylation after 20 mins by LC-MS/MS analysis. It counts as ADME.

Series [9] in a line: Drug metabolism in hepatocytes (unknown origin) assessed as 4-(2-((1-tert-butyl-1H-tetrazol-5-yl)(4-chlorophenyl)methylamino)ethylamino)-7-chloroquinoline 1-oxide level at 5 uM after 6 hrs by LC-MS/MS analysis. It is filed as ADME, cell-based, Hepatocyte.
For series [10], the system named is Liver microsome. The experiment in a line: Drug metabolism in human liver microsomes assessed as 2-(5-((4-chlorophenyl)(2-(7-chloroquinolin-4-ylamino)ethylamino)methyl)-1H-tetrazol-1-yl)-2-methylpropan-1-ol level at 5 uM after 1 hr by LC-MS/MS analysis. It counts as ADME.
The subject of series [11] is Plasmodium falciparum. The experiment in a line: Antiplasmodial activity against chloroquine-resistant Plasmodium falciparum W2 after 24 hrs by [3H]hypoxanthine incorporation assay. It is filed as functional, organism-based. The method, boiled down: as §2
The target in the next series is Cytochrome P450 2C9 (Homo sapiens, UniProt P11712). The experiment in a line: Inhibition of CYP2C9 in human liver microsomes assessed as diclofenac 4'-hydroxylation after 20 mins by LC-MS/MS analysis. It counts as ADME.
Another series deals with Cytochrome P450 3A4 (Homo sapiens, UniProt P08684). In words: Inhibition of CYP3A4 in human liver microsomes assessed as midazolam 1'-hydroxylation and testosterone 6beta-hydroxylation after 20 mins by LC-MS/MS analysis. It is filed as ADME.
In series [12] the test system is Mus musculus. In words: AUC (0 to infinity) in C57BL/6 mouse at 40 mg/kg, po. It counts as ADME, organism-based, Plasma. The arrangement: time infinity, dose 40 mg/kg, route oral. Particulars: in vivo. The method, boiled down:
as §1

For series [13], the system named is Mus musculus. The experiment in a line: AUC (0 to infinity) in C57BL/6 mouse at 5 mg/kg, iv. It is filed as ADME, organism-based, Plasma. The arrangement: dose 5 mg/kg, route intravenous, time infinity. Particulars: in vivo. The method, boiled down: as §1

Converted amounts (≈) assume the structure as drawn.

Cytochrome P450 3A4, sequence (P08684 whole entry): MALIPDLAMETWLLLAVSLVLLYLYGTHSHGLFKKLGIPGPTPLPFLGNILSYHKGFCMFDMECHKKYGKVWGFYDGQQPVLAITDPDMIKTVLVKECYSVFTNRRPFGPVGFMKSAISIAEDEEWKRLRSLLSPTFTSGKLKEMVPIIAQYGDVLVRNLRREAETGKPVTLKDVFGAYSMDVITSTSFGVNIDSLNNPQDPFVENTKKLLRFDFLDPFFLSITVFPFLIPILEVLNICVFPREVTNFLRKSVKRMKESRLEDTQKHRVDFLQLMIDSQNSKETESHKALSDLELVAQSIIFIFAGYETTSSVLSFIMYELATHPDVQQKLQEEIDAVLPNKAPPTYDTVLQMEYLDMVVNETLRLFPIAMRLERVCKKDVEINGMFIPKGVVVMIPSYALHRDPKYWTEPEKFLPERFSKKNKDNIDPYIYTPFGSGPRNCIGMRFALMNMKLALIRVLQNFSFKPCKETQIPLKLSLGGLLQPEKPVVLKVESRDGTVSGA
Cytochrome P450 2C9, sequence (P11712 whole entry): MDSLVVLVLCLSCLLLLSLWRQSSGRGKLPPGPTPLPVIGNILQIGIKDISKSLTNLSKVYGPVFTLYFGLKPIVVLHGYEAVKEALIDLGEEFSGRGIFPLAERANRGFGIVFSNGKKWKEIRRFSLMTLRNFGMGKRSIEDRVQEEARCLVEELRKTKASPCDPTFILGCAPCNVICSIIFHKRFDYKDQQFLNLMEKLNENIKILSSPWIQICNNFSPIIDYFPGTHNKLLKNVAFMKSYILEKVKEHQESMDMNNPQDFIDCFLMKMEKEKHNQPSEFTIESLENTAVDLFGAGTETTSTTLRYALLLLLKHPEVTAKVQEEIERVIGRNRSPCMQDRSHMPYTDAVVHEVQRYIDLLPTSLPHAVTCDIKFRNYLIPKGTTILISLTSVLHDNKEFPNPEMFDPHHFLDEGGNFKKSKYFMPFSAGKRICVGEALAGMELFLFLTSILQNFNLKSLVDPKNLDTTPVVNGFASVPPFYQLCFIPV

`CC(C)(C)n1nnnc1C(NCCNc1ccnc2cc(Cl)ccc12)c1ccc(Cl)cc1` (stereo not drawn): the Drug metabolism entry (in the series on Liver microsome [1]; in series [6]; in the series on Liver microsome [7]; in the series on Liver microsome [8]; in series [9]; in the series with Liver microsome [10]) was “Active” each time. For the same compound, the AUC (in general, the area under the concentration-time curve, a measure of exposure) in the series on Mus musculus [2] is 222 µmol·min/L; in the series on Mus musculus [5] it was 107 µmol·min/L; with Mus musculus [12] it was 541 µmol·min/L; with Mus musculus [13] it was 221 µmol·min/L. Besides, the IC50 (commonly the concentration at which inhibition is half-maximal) is 0.001 µM in the series on Plasmodium falciparum [3]; more than 20 µM on Cytochrome P450 1A2; 12.7 µM on Cytochrome P450 2C8; more than 20 µM on Cytochrome P450 2B6; 0.0255 µM with Plasmodium falciparum [11]; 8.91 µM on Cytochrome P450 2C9. In addition, the IC50 on Cytochrome P450 3A4 stood at 0.08 µM. Besides, the solubility kinetic at 2 h in series [4] came out at 6.88 µM (≈ 3.24 µg/mL).
